# CHO parental Ca: ATP-evoked calcium signal inhibitors, parental CHO, primary screen, counter-screen for OX1R antagonist project, cell-based, fluorescence, Fluo-8 calcium dye | 0.63% of 330,000 active | AID 463079, 2010 | inhibition, % at 5.6 µM | parental CHO-K1, ATP-induced calcium, Fluo-8 fluorescence;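 active = inhibition above that plate's mean sample inhibition plus 3 SD, cut at about 26% in these data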;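 also: 0% = ATP-challenged DMSO wells and 100% = DMSO wells without ATP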
#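 Test system: untransfected parental CHO cell line; also added: ATP stimulus; dosing: 5.6 µM, single dose; signal: calcium-sensitive Fluo-8 fluorescence; measure: percent inhibition of ATP-evoked calcium rise, normalized to controls; benchmarks: low control ATP plus DMSO, high control DMSO only; replication: one well per compound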
# V1aR counter: agonists of human V1a receptor, primary screen, counter-screen for OXTR agonist project, fluorescence, CHO-V1R cells; Vasopressin V1a receptor (Homo sapiens), P37288; Fluo-8 calcium fluorescence, agonist mode; 0% DMSO, 100% 3 nM vasopressin; activation, % at 3 µM; 0.25% of 320,000 active;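 active = activation above the mean activation of all tested compounds plus 3 SD, per screening run, cut at about 20% in these data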;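 also: signal is peak over basal fluorescence ratio across a 100 second FLIPR read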
# OXTR agonist: human OXTR agonists, primary screen, fluorescence, CHO-OTR cells, Fluo-8 calcium; activation, % at 3 µM; 0.32% of 320,000 active; Fluo-8 calcium fluorescence; normalized: DMSO 0%, oxytocin 100%;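 active = activation above the mean of all tested compounds plus 3 SD, cutoff set per screening run, cut at about 20% in these data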;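 also: peak over basal fluorescence ratio from a 100 s FLIPR kinetic read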
# OX1R antag-1: OX1R (HCRTR1) antagonists, primary screen, fluorescence, CHO/OX1R cells, Fluo-8 calcium, orexin A; Orexin/Hypocretin receptor type 1 (Homo sapiens), O43613; Fluo-8 calcium fluorescence; inhibition, % at 5 µM; 0.43% of 330,000 active; AID 434989, 2010;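 active = inhibition above its plate's threshold, mean inhibition of all tested compounds on the plate plus 3 SD, cut at about 37% in these data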;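 also: 0% = orexin A challenge wells and 100% = SB-334867-A antagonist wells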
# Target sequence (O43613 whole entry, looked up): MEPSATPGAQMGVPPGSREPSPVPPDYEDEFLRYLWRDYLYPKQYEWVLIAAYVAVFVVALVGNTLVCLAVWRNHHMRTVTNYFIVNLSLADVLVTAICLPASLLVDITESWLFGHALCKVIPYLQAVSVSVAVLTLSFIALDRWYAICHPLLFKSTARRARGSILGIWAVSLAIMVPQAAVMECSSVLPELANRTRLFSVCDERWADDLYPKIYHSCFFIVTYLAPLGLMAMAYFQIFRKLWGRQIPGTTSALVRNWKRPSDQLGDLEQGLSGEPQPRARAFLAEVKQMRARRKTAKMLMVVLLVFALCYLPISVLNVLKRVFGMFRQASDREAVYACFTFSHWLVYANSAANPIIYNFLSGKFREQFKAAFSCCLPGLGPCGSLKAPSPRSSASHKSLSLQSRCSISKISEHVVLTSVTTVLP
# OX1R antag-2: antagonists of human orexin 1 receptor (OX1R) | Orexin/Hypocretin receptor type 1 (Homo sapiens), O43613 | OX1R-expressing cells, FRET antagonist read-out | inhibition, % at 6.6 µM | 1.8% of 330,000 active | AID 485270, 2010; in the data active = inhibition mostly above about 38%, no sharp cut-off; inactive = mostly below about 40%;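 also: 0% = agonist challenge alone and 100% = reference antagonist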
# OXTR potentiator: human OXTR potentiators, primary screen, fluorescence, CHO-OTR cells, Fluo-8 calcium | Oxytocin receptor (Homo sapiens), P30559 | Fluo-8 calcium fluorescence, potentiator mode; 0% = oxytocin EC15, 100% = EC100 | activation, % at 3 µM | 0.061% of 320,000 active;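 active = activation above that plate's cutoff, the mean activation of tested compounds plus 3 SD, cut at about 6.6% in these data, passing the limit was not always enough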;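 also: 100% uses oxytocin at 75 nM as the full agonist control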
#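 Replication – single well per compound, singlicate · Assay system – CHO cell line stably expressing human OTR · Timing – 6 min pre-incubation, 100 s read · Measure – normalized max/min fluorescence ratio, % activation · Doses – 3.0 µM, one dose · Detection – Fluo-8 calcium dye fluorescence · Probe or stimulus – oxytocin near EC15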
# OX1R HTRF conf: OX1R (HCRTR1) antagonists, confirmation, cell-based, HTRF. 49% of 1,800 active. shares compounds with OX1R antag-2. OX1R-expressing cells, HTRF antagonist assay. inhibition, % at 6.6 µM; in the data active = inhibition above about 55%;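 also: CHO cells expressing OX1R stimulated with orexin A at about EC80; 0% = agonist challenge alone and 100% = reference antagonist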
# CHO-K1 HTRF: signal inhibition in parental CHO-K1 cells, counter-screen for OX1R antagonist project, cell-based, HTRF; shares compounds with OX1R antag-2; HTRF counterscreen; inhibition, % at 6.6 µM; 48% of 1,800 active; in the data active = inhibition above about 17%;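 also: 0% = agonist challenge with vehicle and 100% = vehicle alone without agonist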
# * marks the source's active call; other numbers are inactive results; . = not tested or not shown; ! = not active in a repeat. Only some compounds are listed: those with a hit (about 2.7% of all), similar ones and a draw of the others.
SMILES,CHO parental Ca,V1aR counter,OXTR agonist,OX1R antag-1,OX1R antag-2,OXTR potentiator,OX1R HTRF conf,CHO-K1 HTRF
COc1ccc(/C=C/c2ccc3ccccc3[n+]2C)cc1OC,4.5,1.1,0.7,-5.3,78.3*,-6.7,70.0*,85.6*
O=c1[nH]c2ccccc2c2nc(-c3cccc(S(=O)(=O)N4CCCC4)c3)nn12,-12.1,-0.6,0.1,-4.5,16.2,-2.3,.,.
COCCNC(=O)C(c1ccc(F)cc1)N(Cc1ccccc1)C(=O)CCC(=O)Nc1nccs1 (configuration not stated),-12.8,2.2,1.9,16.5,77.6*,-0.4,80.1*,1.5
O=[N+]([O-])c1ccc2c(c1N1CCCCC1)=NC1(CCCCC1)[N+]=2[O-],-7.8,-1.6,1.1,-28.7,77.0*,1.1,49.4,77.3*
NCC(=O)NCC(=O)NC[C@H]1O[C@@H](n2cnc3c(N)ncnc32)[C@H](O)[C@@H]1O,0.5,.,.,-7.1,6.6,.,.,.
COC(=O)c1cc(C(=O)OCC(=O)N(C)C2CCS(=O)(=O)C2)cc([N+](=O)[O-])c1 (configuration not stated),-11.7,-0.3,-0.1,-8.0,120.1*,-9.3,88.4*,70.0*
CCOc1ccc(-n2ccnc(SCC(=O)Nc3cccc(OC)c3)c2=O)cc1,-12.0,0.9,-0.1,-15.1,22.1,-8.3,.,.
COC(=O)c1ccc(NC(=O)CSc2nnc(C)n2CC2CCCO2)cc1 (configuration not stated),-13.8,0.3,-0.5,-4.3,89.1*,0.2,13.5,4.1
CCOC(=O)C(C)/C(C)=N\Nc1ccc([N+](=O)[O-])cc1[N+](=O)[O-] (configuration not stated),16.7,5.6,10.5,16.4,85.4*,-12.1,43.6,19.2*
CCOc1ccccc1NC(=S)N1CCN(c2cccc(OC)c2)CC1,-15.0,-0.4,-1.1,-19.2,18.5,-6.1,.,.
CC(=O)c1cccc(NC(=O)Cn2cnc(S(=O)(=O)N3CCOCC3)c2)c1,-2.4,-1.1,0.1,0.1,18.2,-3.7,.,.
C=CCn1c(SCC(=O)N(CC)CC)nc(O)cc1=O,-3.0,0.2,-0.5,-11.6,17.8,-2.3,.,.
COc1ccccc1CNC(=O)CCS(=O)(=O)c1cccc2nonc12,-8.5,0.6,-0.2,-31.4,82.6*,-2.0,30.8,31.7*
CC1(C)N([O-])C(c2ccccc2)=C[N+](=O)C1(C)C,-4.9,0.5,0.9,9.3,8.7,-3.0,.,.
O/N=C/c1ccc2ccccc2n1,-6.3,-0.6,1.0,-13.5,13.7,-4.0,.,.
CCOc1ccc(N=Nc2c(=O)[nH]n3c(C)cc(C)nc23)cc1,-1.7,0.0,-1.8,-8.7,149.4*,-10.3,64.1*,73.8*
Cc1ccc(OCCC(=O)OCC(=O)NC(=O)NC2CCCC2)cc1,-18.2,-0.8,-1.5,-17.3,21.4,-1.5,.,.
CCn1c(=O)c(C(C)=O)nc2ccccc21,-16.9,0.2,0.1,-9.1,99.7*,-12.2,30.8,5.3
CCN1CCCC1CNC(=O)C1CCCN(S(=O)(=O)c2cccc3nsnc23)C1 (configuration not stated),2.5,0.6,0.6,-17.2,118.3*,-10.2,39.0,61.6*
O=C(O)c1ccc(Nc2ncc([N+](=O)[O-])cc2[N+](=O)[O-])cc1,-7.9,-0.1,1.3,-2.4,93.4*,1.7,68.2*,107.1*
COC(=O)C1(S(=O)(=O)c2cccc3nsnc23)CC1,-12.8,-0.4,0.3,-21.4,105.6*,-3.2,35.2,36.1*
CCOC(=O)c1ccc2[nH]c(C)c(C)c2c1,-12.0,-0.5,-1.5,23.8,92.9*,-15.3,65.8*,10.2
Cc1ccc(-c2nnn(CC(=O)N(c3ccc(F)cc3)C(C(=O)NC3CCCC3)c3ccco3)n2)o1 (configuration not stated),-14.4,-0.7,-1.4,-16.8,8.7,-5.9,.,.
COc1cc(/C=C2/SC(N)=NC2=O)ccc1Oc1ccc([N+](=O)[O-])cc1[N+](=O)[O-],-7.9,-0.6,-1.7,1.1,4.9,1.5,.,.
O=C(Nc1ccc(Cl)c(C(F)(F)F)c1)[C@@H]1CC=C[C@@H]2CCN(Cc3ccccc3)C(=O)[C@@H]21,-21.2,-0.5,-1.2,26.1,84.1*,-11.2,85.3*,15.4
SMILES,CHO parental Ca,V1aR counter,OXTR agonist,OX1R antag-1,OX1R antag-2,OXTR potentiator,OX1R HTRF conf,CHO-K1 HTRF
O=C(CCS(=O)(=O)c1cccc2nonc12)NCCc1ccccc1,-18.5,0.4,0.8,-28.4,87.2*,-7.4,34.4,35.6*
O=C(N/N=C/c1cccnc1)c1ccc([N+](=O)[O-])cc1,-2.0,0.1,0.0,-14.2,106.5*,0.1,37.4,81.8*
Cc1c(NC(=O)CN2C(=O)c3ccccc3C2=O)c(=O)n(-c2ccccc2)n1C,-16.0,0.2,0.9,-17.6,11.8,0.0,.,.
Cc1ccccc1C(=O)NNC(=O)C1CCN(C(=O)Nc2ccccc2)CC1,-12.6,1.3,0.6,-15.3,3.4,-6.9,.,.
Cc1ccc(NC(=O)CSc2nnc(-c3ccco3)o2)cc1,-3.4,-0.7,-0.5,-13.0,98.7*,-1.9,8.4,6.3
O=C(c1ccc2c(c1)C(=O)N(CCCO)C2=O)c1ccc2c(c1)C(=O)N(CCCO)C2=O,-14.7,1.3,0.5,-16.0,148.9*,-6.3,56.0*,66.7*
COc1ccc(C(=O)NCCNc2nc3c(C)cccc3cc2C#N)cc1OC,-5.8,0.4,0.9,17.8,90.0*,-9.0,87.4*,8.1
COc1ccc(OCC(=O)Nn2c(-c3ccc(C)cc3)nc3ccccc3c2=O)cc1,-16.6,3.0,4.2,-12.6,18.5,-7.0,.,.
CCN1C(=O)c2cccc3c(S(=O)(=O)NCc4cccnc4)ccc1c23,-1.6,0.8,0.0,-7.4,77.2*,-10.5,29.5,14.5
O=C(Nc1cccc(S(=O)(=O)N2CCCCC2)c1)c1cc(=O)[nH]c2ccccc12,-16.6,1.0,1.6,-47.9,0.6,-1.6,.,.
O=C1COc2ccc(C(=O)COC(=O)c3ccc(F)cc3Cl)cc2N1,-2.0,6.7,2.5,2.5,3.9,-6.5,.,.
